Test results published in ChEMBL document CHEMBL1155154, “Target gene sequencing to characterize the penicillin G susceptibility of Neisseria meningitidis” (2007).

Assays:
Assay type in all cases: functional
Neisseria meningitidis [1] = assay: Antimicrobial activity against Neisseria meningitidis isolates harboring penA 25 allele encoding PBP2 mutant
Procedure, shortened: (§1)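 Penicillin G MICs were determined for N. meningitidis isolates grouped by penA allele, with the PBP2 C-terminal region (amino acids 441 to 574) deduced from penA sequencing. Values are geometric mean MICs with lower and upper 95% confidence limits, calculated only for alleles represented by at least five isolates.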

Neisseria meningitidis [2] = assay: Antimicrobial activity against Neisseria meningitidis isolates harboring penA 29 allele encoding PBP2 mutant; procedure, shortened: as §1
Neisseria meningitidis [3] = assay: Antimicrobial activity against Neisseria meningitidis isolates harboring penA 52 allele encoding PBP2 mutant; procedure, shortened: as §1
Neisseria meningitidis [4] = assay: Antimicrobial activity against Neisseria meningitidis isolates harboring penA 15 allele encoding PBP2 mutant; procedure, shortened: as §1
Neisseria meningitidis [5] = assay: Antimicrobial activity against Neisseria meningitidis isolates harboring penA 12 allele encoding PBP2 mutant; procedure, shortened: as §1
Neisseria meningitidis [6] = assay: Antimicrobial activity against Neisseria meningitidis isolates harboring penA 30 allele encoding PBP2 mutant; procedure, shortened: as §1
Neisseria meningitidis [7] = assay: Antimicrobial activity against Neisseria meningitidis isolates harboring penA 23 allele encoding PBP2 mutant; procedure, shortened: as §1
Neisseria meningitidis [8] = assay: Antimicrobial activity against Neisseria meningitidis isolates harboring penA 42 allele encoding PBP2 mutant; procedure, shortened: as §1
Neisseria meningitidis [9] = assay: Antimicrobial activity against Neisseria meningitidis isolates harboring penA 14 allele encoding PBP2 mutant; procedure, shortened: as §1
Neisseria meningitidis [10] = assay: Antimicrobial activity against Neisseria meningitidis isolates harboring penA 19 allele encoding PBP2 mutant; procedure, shortened: as §1
Neisseria meningitidis [11] = assay: Antimicrobial activity against Neisseria meningitidis isolates harboring penA 7 allele encoding PBP2 mutant; procedure, shortened: as §1
Neisseria meningitidis [12] = assay: Antimicrobial activity against Neisseria meningitidis isolates harboring penA 17 allele encoding PBP2 mutant; procedure, shortened: as §1
Neisseria meningitidis [13] = assay: Antimicrobial activity against Neisseria meningitidis isolates harboring penA 20 allele encoding PBP2 mutant; procedure, shortened: as §1
Neisseria meningitidis [14] = assay: Antimicrobial activity against Neisseria meningitidis isolates harboring penA 81 allele encoding PBP2 mutant; procedure, shortened: as §1
Neisseria meningitidis [15] = assay: Antimicrobial activity against Neisseria meningitidis isolates harboring penA 9 allele encoding PBP2 mutant; procedure, shortened: as §1
Neisseria meningitidis [16] = assay: Antimicrobial activity against Neisseria meningitidis isolates harboring penA 33 allele encoding PBP2 mutant; procedure, shortened: as §1
Neisseria meningitidis [17] = assay: Antimicrobial activity against Neisseria meningitidis isolates harboring penA 13 allele encoding PBP2 mutant; procedure, shortened: as §1
Neisseria meningitidis [18] = assay: Antimicrobial activity against Neisseria meningitidis isolates harboring penA 18 allele encoding PBP2 mutant; procedure, shortened: as §1
Neisseria meningitidis [19] = assay: Antimicrobial activity against Neisseria meningitidis isolates harboring penA 83 allele encoding PBP2 mutant; procedure, shortened: as §1
Neisseria meningitidis [20] = assay: Antimicrobial activity against Neisseria meningitidis isolates harboring penA 11 allele encoding PBP2 mutant; procedure, shortened: as §1
Neisseria meningitidis [21] = assay: Antimicrobial activity against Neisseria meningitidis isolates harboring penA 57 allele encoding PBP2 mutant; procedure, shortened: as §1
Neisseria meningitidis [22] = assay: Antimicrobial activity against Neisseria meningitidis isolates harboring penA 5 allele encoding PBP2 mutant; procedure, shortened: as §1
Neisseria meningitidis [23] = assay: Antimicrobial activity against Neisseria meningitidis isolates harboring penA 2 allele encoding PBP2 mutant; procedure, shortened: as §1
Neisseria meningitidis [24] = assay: Antimicrobial activity against Neisseria meningitidis isolates harboring penA 34 allele encoding PBP2 mutant; procedure, shortened: as §1
Neisseria meningitidis [25] = assay: Antimicrobial activity against Neisseria meningitidis isolates harboring penA 3 allele encoding PBP2 mutant; procedure, shortened: as §1
Neisseria meningitidis [26] = assay: Antimicrobial activity against Neisseria meningitidis isolates harboring penA 27 allele encoding PBP2 mutant; procedure, shortened: as §1
Neisseria meningitidis [27] = assay: Antimicrobial activity against Neisseria meningitidis isolates harboring penA 4 allele encoding PBP2 mutant; procedure, shortened: as §1
Neisseria meningitidis [28] = assay: Antimicrobial activity against Neisseria meningitidis isolates harboring penA 16 allele encoding PBP2 mutant; procedure, shortened: as §1
Neisseria meningitidis [29] = assay: Antimicrobial activity against Neisseria meningitidis isolates harboring penA 1 allele encoding PBP2 mutant; procedure, shortened: as §1
Neisseria meningitidis [30] = assay: Antimicrobial activity against Neisseria meningitidis isolates harboring penA 22 allele encoding PBP2 mutant; procedure, shortened: as §1
Neisseria meningitidis [31] = assay: Antimicrobial activity against Neisseria meningitidis isolates harboring penA 111 allele encoding PBP2 P551 mutant; procedure, shortened: as §1

Measured: MIC

CC1(C)S[C@@H]2[C@H](NC(=O)Cc3ccccc3)C(=O)N2[C@H]1C(=O)O [PENICILLIN G]
0.023 µg/mL: Neisseria meningitidis [19] | Neisseria meningitidis [30]
0.004 µg/mL: Neisseria meningitidis [25]
0.094 µg/mL: Neisseria meningitidis [2] | Neisseria meningitidis [4] | Neisseria meningitidis [8] | Neisseria meningitidis [13] | Neisseria meningitidis [18] | Neisseria meningitidis [20] | Neisseria meningitidis [31]
0.032 µg/mL: Neisseria meningitidis [24] | Neisseria meningitidis [26] | Neisseria meningitidis [27]
0.008 µg/mL: Neisseria meningitidis [21] | Neisseria meningitidis [29]
0.19 µg/mL: Neisseria meningitidis [14]
0.015 µg/mL: Neisseria meningitidis [22] | Neisseria meningitidis [23]
0.125 µg/mL: Neisseria meningitidis [6] | Neisseria meningitidis [12] | Neisseria meningitidis [16] | Neisseria meningitidis [17]
0.047 µg/mL: Neisseria meningitidis [28]
0.064 µg/mL: all other assays above
